Source: PubChem BioAssay (The Scripps Research Institute Molecular Screening Center)
TAAR1 antagonist – antagonists of human TAAR1. Q96RJ0. CHO RD-HGA16 TAAR1, Fluo-8 calcium fluorescence, antagonist. inhibition, % at 3 µM. 360,000 compounds, 1.5% hits;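 active means inhibition above a per-plate cutoff, the mean inhibition of test compounds on that plate plus 3 SD, cut at about 49% in these data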;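 further: 0% = DMSO plus EC80 beta-PEA response and 100% = DMSO alone without agonist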
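Test system: CHO RD-HGA16 cells bearing hTAAR1 | Reagent: β-PEA, EC80 | Compound dosing: 3 µM, single point | Schedule: Dye loading 75 min at 37 °C, then 30 min room temperature | Signal: Calcium fluorescence with Fluo-8 | Evaluation: Percent inhibition of PEA-evoked calcium signal, max/basal emission ratio | Control set: DMSO-only wells and EC80 β-PEA-stimulated wells | Repeats: Singlicate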
V1R ag counter – counter-screen for oxytocin receptor agonists: human V1a receptor agonists; P37288; CHO-V1R cells, Fluo-8 calcium fluorescence, agonist mode; 0% DMSO, 100% 3 nM vasopressin; activation, % at 3 µM; 320,000 compounds, 0.25% hits;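 active means activation above the mean activation of all tested compounds plus 3 SD, per screening run, cut at about 20% in these data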;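 further: signal is peak over basal fluorescence ratio across a 100 second FLIPR read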
TAAR1 agonist – human TAAR1 agonism; 360,000 compounds, 0.99% hits; Q96RJ0; AID 624467; activation, % at 3 µM; CHO RD-HGA16 TAAR1, Fluo-8 calcium fluorescence; vehicle wells 0%, saturating PEA agonist 100%;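 active means activation above the mean activation of all test compounds in the run plus 3 SD, cut at about 38% in these data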
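System: CHO-derived RD-HGA16 cells with stable Gα16 and human TAAR1 / Times: 17-24 h plating, Fluo-8 75 min 37 °C, 30 min RT / Technique: calcium-sensitive Fluo-8 signal, excitation 470-495, emission 515-575 nm / Measure: % activation relative to PEA EC100 response / Benchmarks: DMSO and PEA EC100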
OXTR potentiate – potentiators of human oxytocin receptor. CHO-OTR cells, Fluo-8 calcium fluorescence, potentiator mode; 0% = oxytocin EC15, 100% = EC100. activation, % at 3 µM. P30559. 320,000 compounds, 0.061% hits;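 active means activation above that plate's cutoff, the mean activation of tested compounds plus 3 SD, cut at about 6.6% in these data, passing the limit was not always enough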;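 further: 100% uses oxytocin at 75 nM as the full agonist control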
Target sequence (P30559 whole entry, looked up): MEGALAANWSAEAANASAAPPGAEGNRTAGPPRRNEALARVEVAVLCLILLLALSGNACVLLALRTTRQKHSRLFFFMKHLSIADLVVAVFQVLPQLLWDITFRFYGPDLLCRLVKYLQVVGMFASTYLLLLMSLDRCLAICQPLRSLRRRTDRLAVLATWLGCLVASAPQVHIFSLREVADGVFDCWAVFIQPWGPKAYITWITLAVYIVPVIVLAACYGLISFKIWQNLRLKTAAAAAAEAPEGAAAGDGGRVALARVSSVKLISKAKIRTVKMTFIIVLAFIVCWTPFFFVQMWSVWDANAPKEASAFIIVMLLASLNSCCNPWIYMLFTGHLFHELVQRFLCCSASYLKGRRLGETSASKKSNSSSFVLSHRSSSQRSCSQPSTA
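System: human OTR in CHO cells; Also added: sub-maximal oxytocin, roughly EC15; Timing: compound 6 min at room temperature before oxytocin, 100 s read; Technique: Fluo-8 intracellular calcium fluorescence, ex 470-495, em 515-575 nm; Controls: oxytocin EC15 low and EC100 high; Replication: singlicate.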
OXTR ag – activates the human oxytocin receptor. activation, % at 3 µM. 320,000 compounds, 0.32% hits. P30559. CHO-OTR cells, Fluo-8 calcium fluorescence; normalized: DMSO 0%, oxytocin 100%;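 active means activation above the mean of all tested compounds plus 3 SD, cutoff set per screening run, cut at about 20% in these data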;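 further: peak over basal fluorescence ratio from a 100 s FLIPR kinetic read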
OXTR ag confirm – confirmation of human oxytocin receptor agonists. activation, % at 3 µM. shares compounds with OXTR ag. CHO-OTR cells, Fluo-8 calcium fluorescence, agonist. 390 compounds, 20% hits;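 active means mean activation above about 20% derived from the earlier single-dose screen, limit read from the data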;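 further: peak over minimum fluorescence ratio per well during a 100 second FLIPR read; 0% = DMSO alone and 100% = oxytocin high control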
V1R ag counter 3x – V1R agonism in triplicate, counter-screen for OXTR agonists | shares compounds with OXTR ag | CHO-V1R cells, Fluo-8 calcium fluorescence, agonist | activation, % at 3 µM | 390 compounds, 10% hits | AID 434991;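 active means mean activation over triplicate exceeds the hit threshold set in the earlier primary screen, cut at about 20% in these data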;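 further: peak over basal fluorescence ratio within a 100 second read; 0% = DMSO alone and 100% = 3 nM vasopressin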
* marks the source's active call; other numbers are inactive results; nt = no result given; ! = not confirmed by another sample. Only some compounds are listed: those with a hit (about 2.3% of all), similar ones and a draw of the others.

SMILES	TAAR1 antagonist	V1R ag counter	TAAR1 agonist	OXTR potentiate	OXTR ag	OXTR ag confirm	V1R ag counter 3x
CC1C/C(=C/c2ccco2)C(=O)/C(=C/c2ccco2)C1 (centres undefined)	nt	6	nt	-8	24*	6	5
Cc1ccc(S(=O)(=O)c2c(C)nn(C(C)(C)C)c2OC(=O)C(C)(C)C)cc1	-7	6	26	-17	21*	1	3
Cc1ccc(-c2noc(CCC(=O)NCCc3ccccc3Cl)n2)cc1	nt	5	nt	-16	20*	-1	0
COc1cc(/C=C/C(=O)OCC(=O)N2CCCc3ccccc32)ccc1O	22	5	5	-7	6	nt	nt
CC(C)NCC(O)Cn1c2c(c3ccccc31)CCc1c-2cnn1-c1ccccc1 (centres undefined)	-8	19	20	-23	22*	12	6
COc1cc(CNCc2ccccn2)ccc1OCc1ccc(Cl)cc1Cl	16	11	45*	-8	25*	5	2
COc1ccccc1CNCC(O)Cn1c2ccccc2c2ccccc21 (centres undefined)	11	9	29	-14	22*	11	7
NC(=O)c1cc(S(=O)(=O)NCc2ccc(F)cc2)cs1	-15	1	2	-6	20*	0	0
CCOc1cccc(/C=C2\NC(=S)N(c3ccccc3)C2=O)c1O	5	12	10	-24	24*	8	10
COC(=O)CCc1cccc(CCC(=O)OC)c1	-8	1	5	0	1	nt	nt
Cc1ccc(C(=O)n2c(-c3ccccc3)cnc2SCC(=O)Nc2ccc(C)cc2C)cc1	-18	-1	10	-4	-2	nt	nt
Cc1c(Cl)cccc1NC(=S)NNc1ncc(C(F)(F)F)cc1Cl	20	16	33	-12	29*	7	7
Cc1occc1-c1nnc(-c2cc([N+](=O)[O-])cc([N+](=O)[O-])c2)o1	-4	0	11	-7	-2	nt	nt
CCCCc1ccc(S(=O)(=O)N2CCC3(CC2)OCCO3)cc1	-10	3	-1	-8	-1	nt	nt
Fc1ccc(OCc2nc3ccccc3s2)cc1	10	0	9	-7	-2	nt	nt
NC(c1csc(Nc2nncc3ccccc23)n1)C1CCCCC1 (centres undefined)	9	nt	36	nt	nt	nt	nt
CN1CCC(N(C)S(=O)(=O)c2ccc(NC(=O)COc3ccc(Br)cc3Cl)cc2)CC1	31	12	33	-17	25*	9	8
O=C1NC[C@@H](Cc2cccc3ccccc23)N(CC2(c3ccccc3)CC2)C1=O	-6	1	11	-10	23*	0	0
NNC(=O)c1ccc(COc2ccc3c(c2)CCC3)cc1	-6	1	6	-8	0	nt	nt
C=CCN1C(C(=O)OCC)CSCCS1(=O)=O (centres undefined)	6	nt	3	nt	nt	nt	nt
O=C(/C=C/c1cccc([N+](=O)[O-])c1)Nc1cccc(NC(=O)c2cccs2)c1	58*	-1	11	-11	-1	nt	nt
CN1CCN(c2ccc(NC(=O)COc3ccccc3[N+](=O)[O-])cc2)CC1	0	1	13	-12	0	nt	nt
N#CC1=C(N)Oc2n[nH]c(-c3ccccc3)c2C12C(=O)Nc1ccccc12 (centres undefined)	-1	1	3	-20	23*	0	0
Nc1nc(Cl)cc(N2CCC(c3cc(-c4ccc(Cl)cc4)n[nH]3)CC2)n1	45	14	29	-13	22*	9	11
O=C1c2ccccc2S(=O)(=O)N1Cc1nnc(-c2ccccc2Br)o1	0	nt	37	nt	nt	nt	nt
SMILES	TAAR1 antagonist	V1R ag counter	TAAR1 agonist	OXTR potentiate	OXTR ag	OXTR ag confirm	V1R ag counter 3x
CCCCCCSc1cc(-c2nc3ccc(C)cn3c2NCc2ccccc2)ccc1OC	13	-1	-2	-10	-2	nt	nt
Cc1ccc(C2(C)NC(=O)N(CC(=O)N3CCc4ccccc43)C2=O)cc1 (centres undefined)	-10	16	34	-11	20*	14	13
O=C(NCCCCc1ccccc1)c1ccccc1Br	-16	-2	3	0	-3	nt	nt
CCCN1C(=O)S/C(=C/c2ccc(N3CCOCC3)o2)C1=O	22	7	19	-4	20*	31*	55*
Cc1cccc(OCC(=O)Nc2ccncc2)c1C	-4	14	5	-25	20*	10	9
COc1ccc2nc(NC(=O)c3ccccc3[N+](=O)[O-])sc2c1	4	0	-1	-4	4	nt	nt
CCOC(=O)C1CCN(C(=O)/C=C/c2ccc(S(=O)(=O)N3CCOCC3)cc2)CC1	-3	3	0	1	0	nt	nt
CC(C)Oc1ccc(C(CCN)C2CCCCC2)cc1 (centres undefined)	11	6	47*	-18	21*	17	8
CC(C)C(N)c1csc(Nc2ccc(C(=O)NCCCO)cn2)n1 (centres undefined)	1	nt	1	nt	nt	nt	nt
COc1ccc(-c2csc(NC(=O)c3ccccc3F)n2)cc1	-7	1	0	-11	-1	nt	nt
COc1ccccc1CNC(=O)CNCCc1ccc(OC)c(OC)c1	-13	1	3	-16	0	nt	nt
CN1CCS/C1=C/C=C1\SC(=S)N(CC(=O)O)C1=O	40	19	33	-7	33*	31*	38*
Cc1cc(Cl)ccc1NC(=O)CN1CCC(C(O)(c2ccccc2)c2ccccc2)CC1	15	1	56*	-5	-1	nt	nt
O=C(c1ccccc1)N1CCN(c2ncccn2)CC1	-26	1	2	-10	-1	nt	nt
CC(C(=O)Nc1ccc2c(c1)OCO2)c1ccc([N+](=O)[O-])cc1 (centres undefined)	15	19	37	-17	20*	22*	18
O=C1CCC(=O)c2ccc3c4c(ccc1c24)CC3	14	nt	0	nt	nt	nt	nt
Cc1cc(C)cc(N(CC(=O)NC(C)(C)C)C(=O)CCC(=O)Nc2nccs2)c1	-12	0	5	-10	0	nt	nt
CCOC(=O)C1=C(N)N2C(=O)C(C)SC2=C(C(=O)OC)C1c1ccccc1OC (centres undefined)	14	13	37*	-18	31*	7	8
CCOC(=O)c1cc(C)sc1NC(=O)CN1CCN(C(=O)c2ccco2)CC1	35	16	42*	-9	23*	1	0
CN(Cc1ccccc1)S(=O)(=O)c1ccc(OCC(=O)Nc2cccc([N+](=O)[O-])c2)cc1	16	5	3	-7	3	nt	nt
